One series relates to Plasmodium falciparum. The experiment in a line: Antiplasmodial activity against multidrug- resistant Plasmodium falciparum Dd2 assessed as inhibition of [3H]hypoxanthine incorporation after 72 hrs. It is filed as functional, organism-based. An outline of the steps: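 Dd2 parasites kept in continuous culture and sorbitol-synchronized, then exposed to a range of concentrations for 72 h. Growth read by [3H]-hypoxanthine incorporation and converted to percent inhibition. IC50 taken from sigmoidal dose-response curves fitted with a Hill function. At least three independent repeats, reported as mean ± SEM.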

Series [1] can be described thus: Selectivity index, CC50 for HeLa cells to IC50 for Plasmodium falciparum. The class given is functional.
A short description of series [2]: Cytotoxicity in human HeLa cells assessed as cell viability after 72 hrs. The class given is cell-based. An outline of the steps:
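HeLa cells grown in RPMI 1640 with 10% heat-inactivated FBS and gentamicin at 37 °C. About 10,000 cells seeded per well, preincubated 48 h without compound. DMSO stocks (10 mg/ml) diluted 1:200 in medium and added, then 72 h at 37 °C, 5% CO2. Cells fixed with glutaraldehyde, stained with 0.05% methylene blue, eluted with 0.33 M HCl, OD read at 660 nm.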

Where only a bound is given, the exact number is not on record here.

As usually defined, the IC50 is the point on the concentration scale where inhibition reaches its midpoint. What is called CC50 is the concentration giving 50% cytotoxicity. For `NC(=O)CN1CCN(C(C(=O)Nc2ccc(Cl)cc2C(=O)c2ccccc2)c2ccccc2)CC1` (racemic), the IC50 in the series with Plasmodium falciparum stood at 3.32 µM. The “Ratio CC50/IC50” value in series [1] is 22. The cytotoxic concentration (CC50) at 72 h in series [2] was determined as 65 µM.
Regarding `O=C(c1ccccc1)c1cc(Cl)ccc1NC(=O)C(c1ccccc1)N1CCN(c2ccccc2)CC1` (racemic), the IC50 in the series on Plasmodium falciparum is over 20 µM. Further, in series [1], the “Ratio CC50/IC50” value is reported as 5. Besides, the CC50 at 72 h in series [2] is over 98 µM.
Turning to `O=CN1CCN(C(C(=O)Nc2ccc(Cl)cc2C(=O)c2ccccc2)c2ccccc2)CC1` (racemic), the IC50 with Plasmodium falciparum was 3.77 µM. Moreover, the “Ratio CC50/IC50” value in series [1] amounted to 13. Besides, the CC50 at 72 h in series [2] was determined as 50 µM.
For `CCN1CCN(C(C(=O)Nc2ccc(Cl)cc2C(=O)c2ccccc2)c2ccccc2)CC1` (racemic), in that order: 3.62 µM, 21 and 76 µM.
As for `CN(C)CCN1CCN(C(C(=O)Nc2ccc(Cl)cc2C(=O)c2ccccc2)c2ccccc2)CC1` (racemic), the IC50 with Plasmodium falciparum came to 2.56 µM. Moreover, the “Ratio CC50/IC50” value in series [1] came out at 15. Also, the CC50 at 72 h in series [2] worked out at 39 µM.
On to `O=C(c1ccccc1)c1cc(Cl)ccc1NC(=O)C(c1ccccc1)N1CCC(CCO)CC1` (racemic), for which the IC50 in the series on Plasmodium falciparum came out at 15 µM. Moreover, in series [1], the “Ratio CC50/IC50” value was found to be 1. For the same compound, the CC50 at 72 h in series [2] was 19 µM.
In the case of `O=C(c1ccccc1)c1cc(Cl)ccc1NC(=O)C(c1ccccc1)N1CCCCC1` (racemic), in the series on Plasmodium falciparum, the half-maximal inhibitory concentration (IC50) was found to be 10.2 µM. Further, the “Ratio CC50/IC50” value in series [1] is listed as 6. For the same compound, in series [2], the CC50 at 72 h was determined as 63 µM.
As for `O=C1CCN(C(C(=O)Nc2ccc(Cl)cc2C(=O)c2ccccc2)c2ccccc2)CC1` (racemic), in the series on Plasmodium falciparum, the IC50 came out at 7.43 µM. The “Ratio CC50/IC50” value in series [1] is recorded as 4. The CC50 at 72 h in series [2] was determined as 27 µM.
As to `NC(CO)C(=O)Nc1ccc(Cl)cc1C(=O)c1ccccc1` (racemic), the IC50 with Plasmodium falciparum is over 20 µM.
Take `O=C(c1ccccc1)c1cc(Cl)ccc1NC(=O)C(c1ccccc1)N1CCN(CCO)CC1` (racemic): the IC50 in the series with Plasmodium falciparum amounted to 0.33 µM. For the same compound, in series [1], the “Ratio CC50/IC50” value came out at 150. Moreover, the CC50 at 72 h in series [2] worked out at 49 µM.
As for `O=C(c1ccccc1)c1cc(Cl)ccc1NC(=O)C(c1ccccc1)n1ccnc1` (racemic), in the series on Plasmodium falciparum, the IC50 was 4.51 µM. In addition, the “Ratio CC50/IC50” value in series [1] was determined as 12. Also, in series [2], the CC50 at 72 h stood at 55 µM.
In the case of `O=C(c1ccccc1)c1cc(Cl)ccc1NC(=O)C(c1ccc(F)cc1)N1CCN(CCO)CC1` (racemic), the IC50 with Plasmodium falciparum worked out at 0.84 µM. In addition, the “Ratio CC50/IC50” value in series [1] came to 45. Besides, the CC50 at 72 h in series [2] came to 38 µM.
For `O=C(O)CN1CCN(C(C(=O)Nc2ccc(Cl)cc2C(=O)c2ccccc2)c2ccccc2)CC1` (racemic), in that order: over 3 µM, 34 and over 102 µM.
As to `O=C(c1ccccc1)c1cc(Cl)ccc1NC(=O)C(c1ccc(C(F)(F)F)cc1)N1CCN(CCO)CC1` (racemic), in the series on Plasmodium falciparum, the concentration for half-maximal inhibition (IC50) is 0.6 µM. Moreover, the “Ratio CC50/IC50” value in series [1] amounted to 28. In addition, the CC50 at 72 h in series [2] worked out at 17 µM.
For `O=C(c1ccccc1)c1cc(Cl)ccc1NC(=O)C(c1ccccc1)N1CC[S+]([O-])CC1` (racemic), in that order: 9.02 µM, 8 and 71 µM.
Consider `CC(C)(C)OC(=O)N1CCN(C(C(=O)Nc2ccc(Cl)cc2C(=O)c2ccccc2)c2ccccc2)CC1` (centres undefined), for which the IC50 in the series on Plasmodium falciparum was 8.21 µM. For the same compound, the “Ratio CC50/IC50” value in series [1] worked out at 11. In addition, the CC50 at 72 h in series [2] was over 94 µM.
Turning to `CC(C)(C)OC(=O)N[C@@H](C(=O)Nc1ccc(Cl)cc1C(=O)c1ccccc1)c1ccccc1`, the IC50 with Plasmodium falciparum was found to be 6.18 µM. Further, the “Ratio CC50/IC50” value in series [1] stood at 17. The 50% cytotoxic concentration (CC50) at 72 h in series [2] is over 108 µM.
For `O=C(c1ccccc1)c1cc(Cl)ccc1NC(=O)C(c1ccc(Br)cc1)N1CCN(CCO)CC1` (racemic) the same measures were 0.56 µM, 31 and 17 µM.
In the case of `O=C(c1ccccc1)c1cc(Cl)ccc1NC(=O)C(c1ccccc1)N1CCN(c2ccc([N+](=O)[O-])cc2)CC1` (racemic), in the series on Plasmodium falciparum, the IC50 was over 20 µM. The “Ratio CC50/IC50” value in series [1] came to 5. The CC50 at 72 h in series [2] is over 90 µM.
Consider `O=C(c1ccccc1)c1cc(Cl)ccc1NC(=O)C(c1ccccc1)N1CCOCC1` (racemic), for which the IC50 in the series with Plasmodium falciparum turned out to be 6.72 µM. In addition, in series [1], the “Ratio CC50/IC50” value was 6. In series [2], the CC50 at 72 h stood at 39 µM.
`O=C(c1ccccc1)c1cc(Cl)ccc1NC(=O)C(c1ccc(-c2ccccc2)cc1)N1CCN(CCO)CC1` (racemic): the IC50 with Plasmodium falciparum amounted to 0.28 µM. For the same compound, the “Ratio CC50/IC50” value in series [1] came to 59. Further, the CC50 at 72 h in series [2] worked out at 16 µM.
With `Cl.N[C@H](C(=O)Nc1ccc(Cl)cc1C(=O)c1ccccc1)c1ccccc1`, in the series on Plasmodium falciparum, the half-inhibitory concentration (IC50) is over 16 µM. In addition, the “Ratio CC50/IC50” value in series [1] came to 3. The cytotoxic concentration (CC50) at 72 h in series [2] worked out at 43 µM.
For `O=C(c1ccccc1)c1cc(Cl)ccc1NC(=O)C(c1ccc2ccccc2c1)N1CCN(CCO)CC1` (racemic), the IC50 with Plasmodium falciparum came to 0.18 µM. For the same compound, the “Ratio CC50/IC50” value in series [1] was 94. Further, the 50% cytotoxic concentration (CC50) at 72 h in series [2] turned out to be 17 µM.
As to `Cl.NC(C(=O)Nc1ccc(Cl)cc1C(=O)c1ccccc1)c1ccccc1` (racemic), in the series on Plasmodium falciparum, the IC50 worked out at 6.71 µM. Also, the “Ratio CC50/IC50” value in series [1] came to 6. The CC50 at 72 h in series [2] is 37 µM.
Regarding `Cl.N[C@@H](C(=O)Nc1ccc(Cl)cc1C(=O)c1ccccc1)c1ccccc1`, the IC50 with Plasmodium falciparum was 9.25 µM. Moreover, the “Ratio CC50/IC50” value in series [1] came to 1. In addition, the CC50 at 72 h in series [2] is 12 µM.
As for `O=C(c1ccccc1)c1cc(Cl)ccc1NC(=O)C(c1ccccc1)N1CCN(Cc2ccccc2)CC1` (racemic), the IC50 with Plasmodium falciparum is over 20 µM. The “Ratio CC50/IC50” value in series [1] is 6. In addition, in series [2], the 50% cytotoxic concentration (CC50) at 72 h is over 118 µM.
Regarding `O=C(c1ccccc1)c1cc(Cl)ccc1NC(=O)C(c1cccc2ccccc12)N1CCN(CCO)CC1` (racemic), the IC50 in the series with Plasmodium falciparum was 0.95 µM. In addition, in series [1], the “Ratio CC50/IC50” value was 18. Moreover, the CC50 at 72 h in series [2] was 17 µM.
For `Cl.NC(Cc1ccccc1)C(=O)Nc1ccc(Cl)cc1C(=O)c1ccccc1` (racemic), in the series with Plasmodium falciparum, the IC50 turned out to be 14.1 µM. In series [1], the “Ratio CC50/IC50” value amounted to 3. Further, the CC50 at 72 h in series [2] was determined as 38 µM.
For `CCCN1CCN(C(C(=O)Nc2ccc(Cl)cc2C(=O)c2ccccc2)c2ccccc2)CC1` (racemic), in that order: 6.23 µM, 6 and 38 µM.
Regarding `O=C(c1ccccc1)c1cc(Cl)ccc1NC(=O)C(c1ccccc1)N1CCSCC1` (racemic), the half-maximal inhibitory concentration (IC50) in the series with Plasmodium falciparum stood at 11.5 µM. Besides, the “Ratio CC50/IC50” value in series [1] is recorded as 10. The CC50 at 72 h in series [2] was over 111 µM.
Turning to `CC(C)NC(=O)CN1CCN(C(C(=O)Nc2ccc(Cl)cc2C(=O)c2ccccc2)c2ccccc2)CC1` (racemic), the IC50 in the series with Plasmodium falciparum is 0.98 µM. Further, the “Ratio CC50/IC50” value in series [1] was 41. The CC50 at 72 h in series [2] is 40 µM.
For `CCOC(=O)N1CCN(C(C(=O)Nc2ccc(Cl)cc2C(=O)c2ccccc2)c2ccccc2)CC1` (racemic), in that order: 4.26 µM, 15 and 64 µM.
For `COC(=O)CN1CCN(C(C(=O)Nc2ccc(Cl)cc2C(=O)c2ccccc2)c2ccccc2)CC1` (racemic) the same measures were over 3 µM, 33 and over 99 µM.
For the compound `CC(C)(C)OC(=O)N[C@H](C(=O)Nc1ccc(Cl)cc1C(=O)c1ccccc1)c1ccccc1`, the IC50 in the series with Plasmodium falciparum worked out at 8.47 µM. In series [1], the “Ratio CC50/IC50” value came to 13. For the same compound, in series [2], the CC50 at 72 h is over 108 µM.
As for `CN1CCN(C(=O)NC(C(=O)Nc2ccc(Cl)cc2C(=O)c2ccccc2)c2ccccc2)CC1` (single isomer, unassigned), the IC50 in the series with Plasmodium falciparum was found to be 4.21 µM. Besides, the “Ratio CC50/IC50” value in series [1] is 17. Besides, the CC50 at 72 h in series [2] turned out to be 72 µM.
Turning to `CN1CCN(C(C(=O)Nc2ccc(Cl)cc2C(=O)c2ccccc2)c2ccccc2)CC1` (racemic), the IC50 with Plasmodium falciparum worked out at 3.54 µM. Also, the “Ratio CC50/IC50” value in series [1] was 18. Moreover, the CC50 at 72 h in series [2] is 63 µM.
With `CN1CCN(C(=O)N[C@@H](C(=O)Nc2ccc(Cl)cc2C(=O)c2ccccc2)c2ccccc2)CC1`, in the series on Plasmodium falciparum, the IC50 was found to be 1.35 µM. In addition, in series [1], the “Ratio CC50/IC50” value amounted to 45. For the same compound, the CC50 at 72 h in series [2] was determined as 60 µM.

Values taken from ChEMBL document CHEMBL1759987, “2-Acylamino-5-chlorobenzophenones with enhanced selectivity towards malaria parasites” (Eur J Med Chem, 2011).
